# Data: PubChem BioAssay AID651608 (The Scripps Research Institute Molecular Screening Center, 2012)
# The other results are listed elsewhere or left out. Active and inactive are the calls of the source.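 How the source made its calls: active means average inhibition over triplicates above the hit cutoff set in the earlier primary screen (cut at about 25% in these data); inactive means the rest.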
# Target: ADP-ribosylation factor GTPase-activating protein 1 (Rattus norvegicus) (UniProt Q62848)
# Assay: retest of rat ARFGAP1 GAP activity blockers – biochemical, fluorescence polarization, triplicate, confirmation (AID 651608);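 further: 0% = Arfgap1 plus ARF1-GTP with DMSO and 100% = wells lacking Arfgap1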
# Conditions: ARFGAP1-stimulated ARF1 GTP hydrolysis, GDP tracer FP; at 16.5 µM; hits give high values
# In short: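 material = rat Arfgap1 GAP domain 1-136 plus human ARF1 Δ1-17 | buffer or medium = HEPES-based assay buffer at pH 7.5 | times = reaction 120 min at 25 °C after 20 min pre-incubation | technique = GDP tracer fluorescence polarization | read-out = percent inhibition | benchmarks = high control wells lacking Arfgap1 | repeats = three replicates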
# ADP-ribosylation factor GTPase-activating protein 1 (Rattus norvegicus), sequence (Q62848 whole entry, looked up): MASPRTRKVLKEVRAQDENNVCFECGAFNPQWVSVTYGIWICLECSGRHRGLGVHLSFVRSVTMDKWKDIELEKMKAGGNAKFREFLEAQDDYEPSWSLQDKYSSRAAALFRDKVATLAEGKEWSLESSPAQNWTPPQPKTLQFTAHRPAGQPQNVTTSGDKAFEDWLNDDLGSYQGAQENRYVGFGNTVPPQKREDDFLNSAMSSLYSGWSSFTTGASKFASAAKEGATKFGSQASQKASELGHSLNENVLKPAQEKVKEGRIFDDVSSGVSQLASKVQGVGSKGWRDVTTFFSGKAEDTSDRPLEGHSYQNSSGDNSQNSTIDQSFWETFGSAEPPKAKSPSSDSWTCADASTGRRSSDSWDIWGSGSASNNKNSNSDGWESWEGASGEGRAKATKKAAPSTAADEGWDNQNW
row,SMILES,inhibition
1,COc1ccccc1OCC(=O)OCn1c(SC)nnc(C)c1=O,0.34% (inactive)
2,COc1ccc(-n2nc3c(N4CCC(C(=O)NCc5ccccc5)CC4)nnc(C)c3c2C)cc1,44% (active)
3,O=C(O)CSCc1ccc(C(=O)O)o1,5.16% (inactive)
4,C#C[C@]1(O)CC[C@H]2[C@@H]3CCC4=CC(=O)CC[C@@H]4[C@H]3CC[C@@]21CC,4.82% (inactive)
5,O=C(O)CCn1cc(/C=C/C(=O)c2ccc(Cl)cc2)c(-c2cccc(Br)c2)n1,-2.84% (inactive)
6,CCOC(=O)C1CCN(C(c2cc3cc(C)cc(C)c3[nH]c2=O)c2nnnn2C2CCCCC2)CC1 (configuration not stated),0.48% (inactive)
7,COCCNc1cc(-c2ccccc2)nc2cc(-c3cccc(F)c3)nn12,10.8% (inactive)
8,COc1ccc(/C=C2\SC(=S)N(CCCC(=O)NC3CCCC3)C2=O)cc1OC,-4.01% (inactive)
9,COc1ccc(CNC(=O)C(Cc2ccccc2)n2cccc2)cc1 (configuration not stated),2% (inactive)
10,c1ccc(-c2cc(-c3nnc4sc(-c5ccccn5)nn34)[nH]n2)cc1,36.3% (active)
11,CCNS(=O)(=O)c1ccc(NC(=O)Nc2cccc(C(F)(F)F)c2)cc1,18.2% (inactive)
12,Cc1ccc2nc(N3C(=O)C(O)=C(C(=O)c4ccco4)C3c3cccc(O)c3)sc2c1 (configuration not stated),18.3% (inactive)
13,Cc1ccc(NC(=O)c2ccc(Oc3ncccn3)cc2)cc1,1.89% (inactive)
14,Cc1ccc2nc(SCC(=O)N3CC(C)OC(C)C3)nc(=O)n2c1 (configuration not stated),90.3% (active)
15,O=C(Nc1cccc(-c2nc3ccccc3[nH]2)c1)c1ccc(C(=O)Nc2cccc(-c3nc4ccccc4[nH]3)c2)cc1,60.7% (active)
16,Cn1c(=O)[nH]c(=O)c2c1nc(N1CCN(CCO)CC1)n2CCSc1nc2ccccc2s1,-2.06% (inactive)
17,O=C(CCc1ccccc1)Nc1ncc([N+](=O)[O-])s1,-7.17% (inactive)
18,CCO[C@@H]1OC(C(N)=O)=C[C@H](c2ccc(Br)cc2)[C@H]1CCCO,0.74% (inactive)
19,CN(C)CCNC(=O)c1ccc(-c2cn3c(-c4ccc(Oc5ccccc5)cc4)cnc3cn2)cc1,48.8% (active)

row,SMILES,inhibition
1,CC1CCc2[nH]c3ccc(C(=O)N(C)CC(=O)Nc4cccc(F)c4)cc3c2C1 (configuration not stated),1.73% (inactive)
2,Nc1ccc(S(=O)(=O)Nc2nccc(/C=C/c3ccc(Br)s3)n2)cc1,-3.16% (inactive)
3,CCN(CC)c1ccc(NC(=O)CN2CCN(c3ccccn3)CC2)cc1,-5.51% (inactive)
4,COc1ccc(C(CNC(=O)c2cccc(S(=O)(=O)Nc3ccccc3Cl)c2)N2CCOCC2)cc1 (configuration not stated),4.17% (inactive)
5,COC(=O)c1cc2c(c3c4ccccc4n(S(=O)(=O)c4cccc(C)c4)c13)C(=O)N(Cc1ccccc1)C2,-0.32% (inactive)
6,COc1ccc(Cl)cc1NC(=O)Cn1nc(-c2ccc(C)cc2)n(C)c1=S,1.54% (inactive)
7,Cc1ccc(-n2ncc3c2ncn2nc(-c4ccco4)nc32)c(C)c1,3.31% (inactive)
8,COc1ccc(C(N)c2csc(NC(=O)Nc3cccc(C(F)(F)F)c3)n2)cc1 (configuration not stated),19.2% (inactive)
9,CC(C)CCSc1ncnc2c1oc1nc3c(cc12)COC(C)(C)C3,1.56% (inactive)
10,O=C(/C=C/c1cn(-c2ccccc2)nc1-c1ccc2c(c1)OCCO2)NCCCN1CCOCC1,13% (inactive)
11,COc1cccc(CNc2nc(C(F)(F)F)nc3ccccc23)c1,8.01% (inactive)
12,O=C(NC1CCCCC1)c1ccc(CNc2c(N3CCOCC3)c(=O)c2=O)cc1,-1.66% (inactive)
13,COc1ccc(NC(=O)c2cn(-c3ccccc3)nc2SC)cc1,18.4% (inactive)
14,OC(COc1cccc(OCC(O)CN2CCCC2)c1)CN1CCCC1 (configuration not stated),1.32% (inactive)
15,COc1ccc(-c2csc(Nc3ccc(O)cc3)n2)cc1,4.53% (inactive)
16,CCOC(=O)c1ccc(Nc2cc3ccccc3c(=O)[nH]2)cc1,9.83% (inactive)
17,CCn1c(SCc2cc(=O)n3ccsc3n2)nc2ccccc21,-5.82% (inactive)
18,Cc1cc(C)cc(NC(=O)C2CCCN(S(=O)(=O)c3ccc4[nH]c(=O)ccc4c3)C2)c1 (configuration not stated),0.48% (inactive)
